High-throughput results (PubChem)
FID counter = displaces DNA intercalator in HCV helicase counter-screen; 0.17% of 290,000 active; DNA fluorescent intercalator displacement, fluorescence; AID 1845; inhibition, % at 7.9 µM; in the data active = inhibition above about 37%;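 also: 0% = vehicle and 100% = reference compound; higher means more ethidium bromide displaced from hairpin DNA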
DDE Tn6 FP inh = disrupts Tn6 cyclic peptide binding to fibrin D-Dimer-E complex | AID 720509 | 0.21% of 370,000 active | P02675 | Fibrin DD(E) TRITC-Tn6 fluorescence polarization displacement | inhibition, % at 8.3 µM;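 active = inhibition above a per-campaign cutoff: mean of compounds within control limits plus 3 SD, cut at about 15% in these data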;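 also: 0% = median of all compound wells on the plate and 100% = blocking peptide control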
Tn7 DDE FP = disrupts Tn7 cyclic peptide binding to fibrin D-Dimer-E complex | FP displacement of FITC-Tn7 peptide from fibrin DD(E); 0% = median of compound wells per plate | P02675 | 0.13% of 370,000 active | inhibition, % at 8.3 µM;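 active = inhibition above the mean of compounds falling within the control limits plus 3 SD of them, cut at about 14% in these data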;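 also: 0% = plate median of compound wells and 100% = 10 µM Aha-Tn7 peptide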
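Assay system: Fibrin-DD(E) protein isolated from polymerized human fibrin clots; read-out basis: percent inhibition; medium: Tris/NaCl/CaCl2 buffer, pH 7.8; signal: FP measurement; incubation: 10 min plus 3 h, room temperature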
PLCb3 inh = blocks human PLC-beta3 enzyme activity. Q01970. Purified PLC-beta3, fluorogenic substrate, fluorescence. inhibition, % at 12.2 µM. 0.18% of 370,000 active. AID 720704; in the data active = inhibition above about 11%;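 also: 0% = median of compound wells on plate and 100% = full blocker control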
PLCg1 inh = PLC-gamma1 (human) inhibition, primary screen; P19174; purified PLC-gamma1, fluorogenic substrate, fluorescence; inhibition, % at 12.2 µM; 0.84% of 370,000 active; AID 720700; in the data active = inhibition above about 9.5%
Target sequence (P19174 whole entry, looked up): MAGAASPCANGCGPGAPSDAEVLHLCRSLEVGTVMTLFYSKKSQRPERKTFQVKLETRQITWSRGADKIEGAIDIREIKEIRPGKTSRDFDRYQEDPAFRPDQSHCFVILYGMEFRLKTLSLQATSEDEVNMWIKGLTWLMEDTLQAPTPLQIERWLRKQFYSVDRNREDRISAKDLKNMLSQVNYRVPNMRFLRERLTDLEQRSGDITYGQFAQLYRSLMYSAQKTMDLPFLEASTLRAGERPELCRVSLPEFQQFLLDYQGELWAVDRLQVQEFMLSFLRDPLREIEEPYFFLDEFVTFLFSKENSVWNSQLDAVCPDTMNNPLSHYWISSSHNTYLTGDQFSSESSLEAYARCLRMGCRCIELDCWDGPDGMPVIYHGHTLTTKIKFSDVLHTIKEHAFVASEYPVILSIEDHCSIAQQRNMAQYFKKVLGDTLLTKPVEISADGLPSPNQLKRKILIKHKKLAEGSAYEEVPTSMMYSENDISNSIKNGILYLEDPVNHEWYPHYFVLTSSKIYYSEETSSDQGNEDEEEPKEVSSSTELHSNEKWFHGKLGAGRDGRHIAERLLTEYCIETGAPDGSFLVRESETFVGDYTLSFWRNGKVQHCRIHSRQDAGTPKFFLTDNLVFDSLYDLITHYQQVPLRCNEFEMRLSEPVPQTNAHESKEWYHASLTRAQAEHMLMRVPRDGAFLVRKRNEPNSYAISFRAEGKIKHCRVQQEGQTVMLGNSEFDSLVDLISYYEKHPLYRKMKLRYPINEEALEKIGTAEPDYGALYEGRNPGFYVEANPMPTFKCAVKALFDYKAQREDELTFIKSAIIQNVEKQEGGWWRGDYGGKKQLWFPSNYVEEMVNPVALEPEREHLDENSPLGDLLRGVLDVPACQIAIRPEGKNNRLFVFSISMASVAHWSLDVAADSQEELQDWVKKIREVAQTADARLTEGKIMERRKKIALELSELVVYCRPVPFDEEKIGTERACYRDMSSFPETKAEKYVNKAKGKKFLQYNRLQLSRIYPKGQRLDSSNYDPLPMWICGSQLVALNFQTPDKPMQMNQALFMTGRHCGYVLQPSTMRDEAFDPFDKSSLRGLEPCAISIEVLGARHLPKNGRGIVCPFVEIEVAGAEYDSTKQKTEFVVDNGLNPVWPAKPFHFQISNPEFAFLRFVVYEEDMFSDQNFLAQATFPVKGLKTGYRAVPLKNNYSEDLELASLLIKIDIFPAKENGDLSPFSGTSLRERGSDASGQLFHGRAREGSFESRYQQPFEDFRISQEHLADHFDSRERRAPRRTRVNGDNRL
DDE Tn6 FP ctr = counter-screen hit for Tn6 peptide-fibrin DD(E) binding disruption; TRITC-Tn6 fluorescence polarization displacement; 0% = median of compound wells, not DMSO; 2% of 680 active; AID 720621; shares compounds with DDE Tn6 FP inh; inhibition, % at 8.3 µM;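 active = inhibition above the mean of test compounds lying between the control limits plus 3 SD of those, cut at about 14% in these data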;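 also: 0% = median of compound wells and 100% = wells with Aha-Tn7 blocking peptide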
Tn6 DDE conf = DD(E)-Tn6 binding inhibition, FP confirmation; inhibition, % at 8.3 µM; FP displacement of TRITC-Tn6 peptide from DD(E); 0% = per-plate median of test wells; shares compounds with DDE Tn6 FP inh; 10% of 680 active;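 active = inhibition above the mean of compounds lying within the control limits plus 3 SD, cut at about 16% in these data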;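 also: 100% = high control wells holding a competing inhibitor peptide at 10 µM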
The depositor's hits bear a star; i = inactive; nt = no result given. Only some compounds are listed: those with a hit (about 1.4% of all), similar ones and a draw of the others.

SMILES	FID counter	DDE Tn6 FP inh	Tn7 DDE FP	PLCb3 inh	PLCg1 inh	DDE Tn6 FP ctr	Tn6 DDE conf
O=C1c2ccccc2-c2onc3ccc(NCc4ccco4)c1c23	-8	nt	nt	nt	nt	nt	nt
CN(Cc1ccccc1)C(=O)OCc1cn(Cc2ccc(F)cc2F)nn1	nt	17*	2	0	-3	6	5
CC(C)c1cc(C(C)C)n2nc(N)nc2n1	-5	-4	-6	-5	1	nt	nt
Cc1cn([C@H]2C[C@H](O)[C@@H](/C=C/C(=O)NCCC(C)C)O2)c(=O)[nH]c1=O	nt	15*	-7	3	1	-9	-11
Cc1cc(C)cc(NC(=O)C(OC(=O)c2cccs2)c2ccccc2)c1 (configuration not stated)	-8	0	5	2	1	nt	nt
COc1cc(C(=O)Nc2cccc3cccnc23)cc(OC)c1OC	-17	-3	-6	-4	1	nt	nt
C=CCON1C(=O)C(=O)N(OCC=C)[C@H]2CCCC[C@H]21	-1	-4	-1	4	-1	nt	nt
COC(=O)CCC(=O)OC1(C)C(=O)C=C2C=C(C3CC3)N(C3CCCC3)C=C2C1=O (configuration not stated)	nt	20*	-7	-39	-26	-6	-9
CC1N(C)c2cc(NC(=O)c3ccco3)c(P(=O)(Nc3ccc([N+](=O)[O-])cc3)N3CCOCC3)cc2C1(C)C (configuration not stated)	-29	-6	-7	-3	1	nt	nt
CC(C)C[C@H](NC(=O)CCCn1nnc2ccccc2c1=O)C(=O)O	-11	4	2	-6	0	nt	nt
Cc1ccc2cc(F)ccc2n1	nt	0	2	-1	3	nt	nt
COc1ccc(NS(=O)(=O)c2ccc3nc(COc4ccc5ccccc5c4)[nH]c3c2)cc1	-14	54*	4	-8	-6	-1	-10
Cc1ccc(C)c(-n2nnnc2SCC(=O)NNC(=O)c2ccco2)c1	-9	20*	5	0	-3	-3	-5
CSc1ccc(CNC(=O)C2(C)CCCN(C(C)C)C2)cc1 (configuration not stated)	nt	0	5	0	-2	nt	nt
Cc1ccc(Cn2ccsc2=NC(=O)COC(=O)c2ccc(NC(=O)CC#N)cc2)cc1	nt	16*	-4	-20	-5	-2	-16
O=C(CN1C2CCCC1CC(NC(=O)C1CCCCC1)C2)NCc1ccc(F)cc1 (configuration not stated)	4	16*	-3	-5	0	1	-3
CC(=O)NC(Cc1ccccc1)C(=O)N1CCN(C(=O)c2cccs2)CC1 (configuration not stated)	-11	17*	1	2	4	-9	-8
CN(C)CCNc1ccc2nnn3c4ccc(O)cc4c(=O)c1c23	nt	13	-2	-18	-14	nt	nt
Cc1ccc(NC(=O)NCCCl)cc1S(=O)(=O)N1CCOCC1	1	10	5	-4	-3	nt	nt
CCN(CC)c1ccc2cc(C(N)=O)c(=O)oc2c1	-9	20*	-8	-132	-103	1	0
COc1cc2nc(N(CCCN(C)C)C(=O)c3ccc(C(=O)c4ccccc4)cc3)sc2cc1OC	nt	-5	-9	-2	4	nt	nt
CC(C)C(NC(=O)c1ccccc1F)C(=O)Nc1ccc2c(c1)OCO2 (configuration not stated)	-1	-11	-4	-2	-1	nt	nt
O=C(O)/C=C/C(=O)NCCC1=CCCCC1	-12	-7	2	-3	1	nt	nt
CCCCN(C)CCCNC(=O)CCn1nc(-c2ccccc2)ccc1=O	19	16*	8	3	-2	0	2
COc1cccc2c1-c1c(O)cccc1C2=O	11	-1	-4	-14	-8	nt	nt
SMILES	FID counter	DDE Tn6 FP inh	Tn7 DDE FP	PLCb3 inh	PLCg1 inh	DDE Tn6 FP ctr	Tn6 DDE conf
CCN(Cc1nc2cc(Cl)ccc2c(=O)[nH]1)C(=O)c1cc(C2CC2)nn1-c1ccccc1	nt	16*	-5	2	2	-1	-16
CC1CCc2c(sc(NC(=O)Cn3nc(C(F)(F)F)c4c3CCCCC4)c2C#N)C1 (configuration not stated)	-13	17*	2	1	-1	9	7
Cc1ccc(OCc2cc(C(=O)Nc3ccccc3)oc2C)cc1	-14	-1	-4	0	-3	nt	nt
Cc1ccc(C(NC(=O)N2CCOCC2)C(Cl)Cl)cc1F (configuration not stated)	-2	-1	0	-1	-2	nt	nt
COc1cc(OC)cc(-c2c(-c3ccc(F)cc3)c3cc(-c4ccc5c(c4)OCCO5)ccc3n2C)c1	nt	53*	-1	-14	-3	-8	-6
CCOC(=O)Nc1ccc2c(c1)Cc1cc([N+](=O)[O-])ccc1-2	nt	17*	-9	-36	-31	-2	-10
COC(=O)c1cc(Br)c(=O)n(CCN2CCCC2)c1	-4	17*	2	-3	-2	-3	-5
COc1ccc(-c2nnc3c4ccccc4c(C)nn23)cc1S(=O)(=O)N1CCN(CCO)CC1	1	23*	-3	-48	-29	3	0
CSc1ccc(Cl)c(C(=O)NCCOc2cc(C)ccc2C(C)C)c1	-18	1	2	0	0	nt	nt
COc1cc(OC)c(OC)cc1/C=N/NC(=O)CCc1c(C)n[nH]c1C	-14	16*	4	-47	-32	-1	-5
COc1ccc(OCC(=O)N/N=C(\C)c2cc3ccccc3o2)cc1	-18	2	10	0	0	nt	nt
Cc1ccc(NC(=O)/C=C/c2ccc([N+](=O)[O-])s2)cc1	2	18*	3	-12	-11	-4	-7
COc1ccc(CNC(=O)C[C@H]2C[C@H](C(=O)N3CCOCC3)[C@@]3(CCC4CCCC4)c4[nH]c5cc(-c6ccco6)ccc5c4CCN3C2=O)cc1OC	nt	16*	6	-358	-285	7	3
Cc1cccc([N+](=O)[O-])c1NC(=O)COC(=O)C1CCCO1 (configuration not stated)	nt	1	-3	-4	0	nt	nt
CCC(C)NC(=O)c1csc2c1CCCCC2 (configuration not stated)	-6	19*	4	-4	-1	1	2
COc1ccc(Cl)c(NC(=O)Nc2c(C)n(-c3ccccc3)c(=O)n2C)c1	-4	9	0	1	-1	nt	nt
Cc1ccc(C(=O)/C=C\C(=O)c2ccc(C)cc2)cc1	1	-6	1	-2	3	nt	nt
CC(=O)Oc1cccc2c1C(=O)c1c(OC(C)=O)cc(C(=O)O)cc1C2=O	3	16*	8	-19	-15	5	2
